Screening data (PubChem)
Sampled rows, rich in hits. Any-hit rate of the full collection: about 1.6%.
LEDGF integ inh: blocks HIV-1 LEDGF/p75-dependent DNA integration. TR-FRET IN-LEDGF/p75 DNA integration, Eu/Cy5. inhibition, % at 3.7 µM. 0.64% of 370,000 active;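 active means inhibition above the screen-wide mean plus 3 SD, cut at about 13% in these data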;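 further: signal is the Cy5 over europium emission ratio at 671 and 618 nm; 0% = plate median of compound wells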
MBD2 DNA inh: inhibitors of human MBD2 binding to methylated oligonucleotide; Q9UBB5; TR-FRET; inhibition, % at 4.4 µM; 0.31% of 370,000 active; in the data active means inhibition above about 13%
UHRF1 binding: UHRF1 methyl-DNA binding inhibition; inhibition, % at 4.4 µM; 0.75% of 370,000 active; AID 687016; Q96T88; UHRF1 binding to methylated oligo, TR-FRET; in the data active means inhibition above about 21%;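 further: UHRF1 SRA domain binding a hemimethylated CpG hairpin DNA probe; 0% = median of test compound wells and 100% = reference inhibitor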
Target sequence (Q96T88 whole entry, looked up, the tested form may be a part): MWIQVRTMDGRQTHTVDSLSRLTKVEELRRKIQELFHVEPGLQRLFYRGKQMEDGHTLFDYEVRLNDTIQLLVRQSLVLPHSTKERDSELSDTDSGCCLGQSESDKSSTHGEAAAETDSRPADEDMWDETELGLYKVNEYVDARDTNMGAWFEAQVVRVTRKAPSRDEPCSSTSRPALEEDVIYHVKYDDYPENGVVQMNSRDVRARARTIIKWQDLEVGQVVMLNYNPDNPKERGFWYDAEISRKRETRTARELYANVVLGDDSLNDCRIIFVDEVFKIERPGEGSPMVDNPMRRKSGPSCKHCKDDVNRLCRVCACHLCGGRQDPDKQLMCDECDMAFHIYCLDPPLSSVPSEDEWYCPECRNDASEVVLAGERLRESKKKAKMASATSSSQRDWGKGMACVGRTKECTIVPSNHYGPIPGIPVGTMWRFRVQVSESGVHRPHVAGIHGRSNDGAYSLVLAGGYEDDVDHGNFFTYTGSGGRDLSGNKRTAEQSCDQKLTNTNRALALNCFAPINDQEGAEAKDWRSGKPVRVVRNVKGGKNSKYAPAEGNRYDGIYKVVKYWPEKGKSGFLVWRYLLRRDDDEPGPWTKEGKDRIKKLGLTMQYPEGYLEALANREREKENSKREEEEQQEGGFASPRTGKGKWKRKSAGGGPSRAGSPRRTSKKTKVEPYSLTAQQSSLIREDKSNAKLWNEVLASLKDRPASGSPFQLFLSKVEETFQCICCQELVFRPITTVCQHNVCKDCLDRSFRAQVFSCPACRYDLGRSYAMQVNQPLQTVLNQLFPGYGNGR
TDP2 absorb: blocks human TDP2 phosphodiesterase activity; recombinant TDP2, T5PNP hydrolysis, p-nitrophenol absorbance 415 nm; inhibition, % at 12.8 µM; 0.34% of 370,000 active;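 active means inhibition above the mean of all tested compounds plus 3 SD, set per campaign, cut at about 25% in these data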;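 further: 0% = DMSO with enzyme and 100% = buffer with substrate but no TDP2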
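Assay system: recombinant human TDP2 / Reagent: T5PNP substrate at 5 mM, a TopII-DNA adduct mimic / Measured by: epi absorbance from released p-nitrophenol / Evaluation: % inhibition relative to enzyme-containing and enzyme-free wells / Control set: enzyme-free and DMSO wells / Replicates: each compound tested once, singlicate / Schedule: enzyme reaction with compound for 2 h at 37 °C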
IN multimer up: activates HIV-1 integrase multimerization in LEDGF counter-screen; shares compounds with LEDGF integ inh; TR-FRET HIV-1 integrase multimerization, biochemical; activation, % at 7.7 µM; 17% of 2,000 active; in the data active means activation above about 8.9%
TR-FRET interf: optically interferes with TR-FRET readout in LEDGF counter-screen. inhibition, % at 7.7 µM. 2,000 tested, under 10 active. TR-FRET optical interference counterscreen, HIV-1 IN multimerization. shares compounds with LEDGF integ inh;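 active means inhibition above the mean over all tested compounds plus 3 SD, which no compound reached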;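 further: 0% = integrase with antibodies and DMSO and 100% = antibodies without integrase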
LEDGF integ conf: LEDGF/p75-dependent HIV-1 integration inhibition, confirmation; inhibition, % at 3.7 µM; shares compounds with LEDGF integ inh; 36% of 2,000 active; TR-FRET LEDGF/p75-dependent HIV-1 integration, biochemical; in the data active means inhibition above about 14%
* hit, by the source's call; / = no result given.

SMILES	LEDGF integ inh	MBD2 DNA inh	UHRF1 binding	TDP2 absorb	IN multimer up	TR-FRET interf	LEDGF integ conf
CN(C)c1ncnc2c1ncn2[C@H]1CN(Cc2cccnc2)C[C@@H](CO)O1	52*	1	-1	4	-1	5	-6
COc1ccc(CC(=O)NC2CCSc3ccccc32)c(OC)c1 (stereo not given)	1	0	-1	9	/	/	/
COC(=O)C1=C(C)N(Cc2ccco2)C(=O)C1	29*	6	11	-7	2	-7	31*
O=C(CCc1ccccc1)Nc1sc2c(c1C(=O)O)CCCC2	-1	1	1	-16	/	/	/
COc1ccc(-c2nnc(SCC(=O)NCCc3ccc(S(N)(=O)=O)cc3)o2)cc1OC	1	5	1	6	/	/	/
CC(C)CCN(C)C1CCN(C(=O)NCc2ccccc2)CC1	3	-7	1	-21	/	/	/
CCCN(CCC)C(=S)NC(=O)c1ccc(Cl)cc1Cl	16*	5	-2	-23	0	0	10
CC(C)/C=C1\CCc2c([nH]c3ccccc23)C1=O	-3	-6	-3	-4	/	/	/
COc1cc(CN2CCCCCC2)cc(OC)c1	1	3	3	8	/	/	/
OCCNc1ncnc2c1ncn2[C@H]1CN(Cc2ccco2)C[C@@H](CO)O1	-1	2	0	-2	/	/	/
Cc1cc(C(=O)COC(=O)Cc2n[nH]c(=O)c3ccccc23)c(C)n1-c1cccc(C(F)(F)F)c1	30*	-4	2	1	0	2	11
N#C/C(=N\Nc1cc(Cl)cc(Cl)c1)c1nnc2n1CCCCC2	64*	6	3	1	1	-7	5
CCOC(=O)NC1(NC2CCCCC2)Oc2ccccc2O1	22*	0	5	0	-1	7	-2
COc1ccc2[nH]c3c(c2c1)CCN1C(=O)N([C@@H](C)C(=O)NCCc2ccc(OC)c(OC)c2)C(=O)[C@]31C	-3	-3	1	13	/	/	/
O=C(O)c1cccc2c1C(=O)c1ccccc1C2=O	-4	1	2	7	/	/	/
COc1ccc(OC)c(NC(=O)COC(=O)/C=C/c2ccco2)c1	22*	5	15	-21	1	-6	-4
CC1(C)CC(=O)C(C(C2=C(O)CC(C)(C)CC2=O)c2ccc([N+](=O)[O-])cc2)C(=O)C1 (stereo not given)	40*	-1	2	5	0	-2	-8
Cc1cc(SCC(=O)Nc2c(C)n(C)n(-c3ccccc3)c2=O)nc2ccccc12	1	-4	4	-4	/	/	/
Cc1nc(NCCCn2ccnc2)c2ccccc2n1	71*	-6	2	5	-1	3	0
O=S(=O)(Nc1ccc(O)c2ncccc12)c1ccccc1F	29*	-11	-6	14	1	-6	44*
Cc1nc2sccn2c(=O)c1S(=O)(=O)NCCc1ccc(Cl)cc1	-2	2	2	1	/	/	/
O=C(OCc1cn([C@H]2C[C@H](c3ccccc3)N(CC3CCCCC3)C[C@@H]2O)nn1)c1ccccc1	4	-1	0	2	/	/	/
O=C(COC(=O)c1cc(S(=O)(=O)N2CCOCC2)ccc1Cl)NC1CCCCC1	19*	-6	4	10	0	-2	-1
O=C(N/N=C\C=C\c1ccc([N+](=O)[O-])o1)c1cccs1	36*	9	43*	-16	11*	-38	57*
Cc1ccc(S(=O)(=O)C2(C(=O)N3CCCCCC3)CC2)cc1	2	3	10	3	/	/	/
SMILES	LEDGF integ inh	MBD2 DNA inh	UHRF1 binding	TDP2 absorb	IN multimer up	TR-FRET interf	LEDGF integ conf
O=C(NCc1nnnn1-c1ccc(F)c(F)c1)C(=O)c1c[nH]c2ccccc12	0	2	-1	-3	/	/	/
Cc1ccc(S(=O)(=O)NCC(=O)OC(C)C(=O)c2ccccc2)cc1 (stereo not given)	23*	-4	-4	3	0	-1	-3
CCN1C(=O)/C(=C2/Sc3ccccc3N2CC)S/C1=N\c1ncn[nH]1	0	4	-3	-9	/	/	/
CCOC(=O)c1c(S(=O)(=O)NCC(=O)Nc2ccccc2OC)c(C)n(C)c1C	-2	1	-2	4	/	/	/
CC(C)[C@@H]1Cc2[nH]n(C)c(=O)c2[C@H](c2ccc(F)cc2)O1	87*	-6	-5	11	0	-2	-9
O=C1C(Sc2ccccc2)=C[C@@]2(O)CC[C@@H](O)[C@]1(Sc1ccccc1)[C@H]2O	4	-5	0	1	/	/	/
C=CCN1C=C2C(=O)C(C)(OC(=O)c3cnc4ccccc4n3)C(=O)C=C2C=C1/C=C/COC (stereo not given)	25*	-1	5	-4	2	-10	40*
Cc1ccccc1NC(=O)CSCCN1C(=O)c2ccccc2C1=O	-2	3	4	5	/	/	/
Cc1ccc(C(=O)N2CCCCCC2)cc1S(=O)(=O)N1CCOCC1	1	0	1	1	/	/	/
Cn1cc(Br)c(NS(=O)(=O)c2ccc(Cl)s2)n1	25*	1	1	2	1	-4	-4
COc1ccc2[nH]c(=O)c(CN(C(=O)C(C)C)c3ccccc3OC)cc2c1	19*	-6	2	10	1	-6	-15
Cc1ccc2occ(/C=N/NC(=O)c3ccccc3O)c(=O)c2c1	18*	-1	1	-7	0	0	24*
CC(/C=N/n1c(-c2ccccc2)n[nH]c1=S)=C\c1ccco1	16*	-3	-3	13	0	-2	10
CO[C@@]12[C@@H]3N[C@@H]3CN1C1=C(C(=O)C(N)=C(C)C1=O)[C@@H]2COC(N)=O	15*	-2	9	1	4	-20	7
CCCCCn1c(C)c2c(OCC)cccc(=O)c2c1C	8	5	20	8	/	/	/
COc1ccc(C[C@@H]2CN3C(=NC[C@@H]3C)N2C[C@H](C)NC(=O)CCC2CCCCC2)cc1	52*	2	2	6	-3	12	-4
CC1(C)Cc2cccc(OCC(=O)OCC(=O)NCc3ccc(F)cc3)c2O1	1	-5	1	2	/	/	/
Cc1cc(-c2csc(NC(=O)c3ccc(=O)[nH]c3)n2)c(C)n1Cc1ccccc1	17*	7	1	-7	6	-29	26*
CN(C)S(=O)(=O)c1ccc(C(=O)Nc2cc(=O)n(C)c(=O)n2C)cc1	44*	2	0	-1	1	-3	1
CC(C)N1CCC(N2CCN(Cc3ccc4nonc4c3)CC2CCO)CC1 (stereo not given)	1	0	-2	-2	/	/	/
O=C(CCl)Nc1nc(-c2ccco2)c(-c2ccco2)s1	25*	-1	2	5	23*	-115	68*
CCOC(=O)C1=C(N)n2c(s/c(=C\c3ccco3)c2=O)=C(C(=O)OC(C)C)C1c1ccco1 (stereo not given)	51*	12	21*	4	2	-6	-1
O=C(c1ccc(F)cc1)C1CCN(C(=O)c2ccc(F)cc2)CC1	-4	-5	-1	-2	/	/	/
